CHRM5 PAM = CHRM5 positive allosteric modulation; P08912; CHO-K1 hM5, Fluo-8 calcium, ACh EC20 PAM; 0% = ACh EC20, 100% = ACh EC100; activation, % at 3 µM; 360,000 tested, 0.3% active;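 active means activation above the run cutoff, the mean activation of all test compounds plus 3 SD, cut at about 18% in these data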
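Replicates: One well per compound, no replicates | System: Human M5 receptor in CHO-K1 cells | Benchmarks: Low control EC20 acetylcholine (0%), high control EC100 acetylcholine (100%) | Probe or stimulus: Acetylcholine, EC20 level | Times: Fluo-8 loading 80 min at 37 °C plus 30 min room temperature | Signal: Intracellular calcium via Fluo-8 fluorescence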
M4 antag = antagonists of human muscarinic M4 receptor (CHRM4); P08173; CHO-hM4 cells, ACh EC80, Fluo-8 calcium fluorescence; inhibition, % at 3 µM; 360,000 tested, 0.73% active; AID 624125;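 active means inhibition above its plate's cutoff, the mean inhibition of sample wells plus 3 SD, cut at about 27% in these data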;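 further: 0% = acetylcholine EC80 with DMSO and 100% = DMSO without agonist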
Target sequence (P08173 whole entry, looked up): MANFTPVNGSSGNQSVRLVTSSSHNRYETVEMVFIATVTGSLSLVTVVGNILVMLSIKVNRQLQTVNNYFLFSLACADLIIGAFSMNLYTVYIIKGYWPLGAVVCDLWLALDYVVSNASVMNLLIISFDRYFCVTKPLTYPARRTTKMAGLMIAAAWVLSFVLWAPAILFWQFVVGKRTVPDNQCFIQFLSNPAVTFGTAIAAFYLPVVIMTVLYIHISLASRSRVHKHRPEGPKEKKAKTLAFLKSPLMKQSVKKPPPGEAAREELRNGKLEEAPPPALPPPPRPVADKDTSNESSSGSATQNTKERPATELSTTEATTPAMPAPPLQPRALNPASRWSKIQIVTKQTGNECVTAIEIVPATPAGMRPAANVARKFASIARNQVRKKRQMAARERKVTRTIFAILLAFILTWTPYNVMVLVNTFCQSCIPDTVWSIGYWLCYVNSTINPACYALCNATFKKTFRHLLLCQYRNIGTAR
CHRM4 agonist = agonists of human muscarinic M4 receptor (CHRM4); P08173; CHO-K1 hM4/Gqi5, Fluo-8 calcium fluorescence; vehicle 0%, full acetylcholine response 100%; activation, % at 3 µM; 360,000 tested, 0.14% active; AID 624127;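 active means activation above the run mean over all test wells plus 3 SD, cut at about 32% in these data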;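 further: peak over basal fluorescence ratio per well then scaled between controls; 0% = DMSO wells and 100% = acetylcholine at EC100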
CHRM4 PAM = CHRM4 positive allosteric modulation | P08173 | CHO-K1 hM4/Gqi5, Fluo-8 calcium fluorescence, ACh EC20; 0% = ACh EC20, 100% = maximal ACh | activation, % at 3 µM | 360,000 tested, 0.4% active | AID 624126;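 active means activation above its plate's cutoff, the mean activation of sample wells plus 3 SD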
CHRM5 antagonist = antagonists of human muscarinic M5 receptor (CHRM5); P08912; CHO-hM5 cells, Fluo-8 calcium fluorescence, ACh EC80; inhibition, % at 3 µM; 360,000 tested, 0.59% active; AID 624040;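 active means inhibition above a per-plate cutoff, the mean of that plate's test compounds plus 3 SD, cut at about 27% in these data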;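 further: 0% = acetylcholine EC80 with DMSO and 100% = DMSO without agonist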
M5 ag = CHRM5 agonism in calcium assay; CHO-K1 hM5 cells, Fluo-8 calcium fluorescence; 0% DMSO wells, 100% maximal acetylcholine response; activation, % at 3 µM; 360,000 tested, 0.19% active;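 active means activation above the run's mean over test compounds plus 3 SD, cut at about 23% in these data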;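 further: signal is peak over basal fluorescence ratio across the kinetic read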
Active calls of the source: *. Sampled rows, rich in hits. Any-hit rate of the full collection: about 1.8%.

SMILES	CHRM5 PAM	M4 antag	CHRM4 agonist	CHRM4 PAM	CHRM5 antagonist	M5 ag
O=[N+]([O-])c1ccc(C=CC=Cc2ccccc2)cc1	-2	4	1	6	8	1
Fc1ccccc1-c1nc(NCC2CC2)nc2ccsc12	-6	10	-2	-4	3	-3
COC(=O)C1(C)CCCC2(C)C3CCC(C(C)C)C(CO)C3C(CO)CC12 (configuration not stated)	-23	29*	22	-12	24	7
CC1(C)CC(NC(=S)Nc2ccc([N+](=O)[O-])cc2)CC(C)(C)N1	-1	-1	0	-2	15	3
O=C(CN1CCCCC1)NNC(=O)c1cccc(Br)c1	8	-5	1	9	-8	-3
COc1ccccc1Cn1c(C)c(C(=O)NCc2ccc(C#N)cc2)sc1=O	-13	20	37*	-18	11	28*
CC(C)NC(=O)NC(=O)CSc1ccc(S(=O)(=O)N2CCOCC2)cn1	-4	-9	1	21*	3	-2
O=C(Nc1ccc(F)cc1)Nc1cccnc1Cl	-7	32*	3	-17	1	3
Oc1ccccc1CN1CCC(C(O)(c2ccccc2)c2ccccc2)CC1	-2	1	1	-8	3	-8
CCC(C)(C)n1nnnc1C(c1ccccc1OC)N1CCN(C(=O)c2ccco2)CC1 (configuration not stated)	11	-11	1	7	-2	1
Cc1onc(-c2c(F)cccc2Cl)c1C(=O)Nc1nccs1	-3	-4	11	-3	2	4
CC1=CC2(O)OCCN(CCO)C2=CC1=O (configuration not stated)	-12	3	0	9	28*	1
COC(=O)c1ccc(CN2CCC(Oc3cccc(C(=O)N4CCOCC4)c3)CC2)cc1	-13	61*	4	-15	67*	-7
O=C(Nc1ccc2cccnc2c1)c1ccc(Br)cc1	1	-18	-2	15*	9	1
O=S(=O)(NCCc1ccccc1)c1ccc(Br)cc1	-6	-6	-1	-3	8	-1
CCCCNC(=O)CSc1ccc(S(=O)(=O)N2CCOCC2)cn1	-10	9	0	-6	20	0
Cc1[nH]c2ccccc2c1C(=O)COC(=O)c1nccnc1N	-3	10	2	-2	1	5
COc1ccc(CNC(C)C23CC4CC(CC(C4)C2)C3)c(OC)c1OC (configuration not stated)	9	4	6	-4	2	-5
COCCNC(=O)CCC1CCN(Cc2ccc(-c3ccccc3)cc2)CC1	-29	57*	1	-16	7	-24
CSc1ccc2c(c1)C(N1CCN(C)CC1)Cc1ccc(F)cc1S2 (configuration not stated)	-30	43*	29	-16	29*	-16
CCN(CC)CCNC(=O)c1ccc2c(=O)n(C3CCCC3)c(=S)[nH]c2c1	-3	27*	2	-27	1	-8
O=C(NCC1CCCO1)NC1(C(F)(F)F)Oc2ccccc2O1 (configuration not stated)	35*	3	0	4	-2	-12
CCCCOC(=O)C1=C(C)NC(=O)NC1c1ccc(OC)cc1 (configuration not stated)	18*	-7	1	1	-9	-2
Cc1ccc(-n2nc(C)cc2NC(=O)CC#N)cc1	3	2	0	-3	4	-1
CC(NC(=O)CNC(=O)c1ccccc1F)c1ccc(-n2ccnc2)cc1 (configuration not stated)	14	-5	0	5	-2	6
SMILES	CHRM5 PAM	M4 antag	CHRM4 agonist	CHRM4 PAM	CHRM5 antagonist	M5 ag
Cc1ccc(-n2nc3c(c2NC(=O)c2ccc4c(c2)OCO4)CS(=O)C3)c(C)c1 (configuration not stated)	3	-5	0	0	2	-3
Cc1cccc(NC(=O)Nc2ccccc2[N+](=O)[O-])n1	-5	8	1	-1	12	-2
CC(=O)Nc1ccc(NC(=O)Nc2cccc(Cl)c2)cc1	-5	-3	3	-2	4	3
CN(CCOC(=O)C1c2ccccc2Oc2ccccc21)C(C)(C)C	-23	99*	1	-22	98*	-6
COc1ccc2c(C)c(CC(=O)N3C[C@H]4C[C@@H](C3)c3cccc(=O)n3C4)c(=O)oc2c1OC	-1	-7	1	-2	0	0
COC(=O)c1ccc(OCCN2CCCCCC2)cc1	-5	19	0	-18	7	-10
CCc1ccc(S(=O)(=O)Nc2c(C)nc3nc[nH]n3c2=O)cc1	38*	-10	2	5	4	8
Cc1ncc(C[n+]2csc(C)c2C)c(N)n1	22*	10	0	17	-8	-6
COc1ccccc1N1CCN(Cc2cn[nH]c2-c2ccc(F)cc2)CC1	-8	9	24	17	7	40*
COc1ccc(C2/C=C\CN(C(=O)OCC3c4ccccc4-c4ccccc43)CC(=O)N2Cc2cccc(F)c2)cc1 (configuration not stated)	0	-4	1	4	-7	1
Cc1nc2ccccc2nc(C)c1=NOCc1ccc(C#N)cc1	5	-1	2	19*	4	0
O=C(Nc1nc2ccc(S(=O)(=O)N3CCOCC3)cc2s1)c1cccs1	0	-3	5	6	-12	5
CN(CC1COc2ccccc2O1)C(=O)c1cc(COc2c(F)cccc2F)on1 (configuration not stated)	-2	-8	6	3	6	-4
CCc1nc2ccc(C(=O)NCc3ccc(OC)cc3)cn2c1N(C)CCC(C)C	-6	-5	0	-11	2	-2
Oc1ccc(C23CCCC2C2(CCCC2)c2ccc(O)cc2O3)c(O)c1 (configuration not stated)	-22	23	59*	-14	6	18
CC(=O)N1c2ccccc2NC2=C(C(=O)CCC2)C1c1ccco1 (configuration not stated)	21*	-9	1	19	11	8
CNCCC=C1c2ccccc2CCc2ccccc21	-19	67*	7	-17	93*	0

High-throughput results from PubChem.
